In ChEMBL document CHEMBL1154578, “Aminosterols from the dogfish shark Squalus acanthias” (2000):
Converted amounts (≈) assume the structure as drawn.

Columns and labels:
Format in all cases: functional
Pseudomonas aeruginosa = test: Antimicrobial activity against Pseudomonas aeruginosa ATCC 27853
Method in brief: (§1)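 Broth microdilution MIC: log-phase microbes at (0.9-1.1) × 10⁵ cfu/mL in 0.5× trypticase soy broth, exposed to increasing amounts of aminosterol in microtiter plates, incubated at 37 °C for 18-24 h. Aminosterol starting solutions at 2 mg/mL in 250 mM sodium acetate, pH 6.6.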

Staphylococcus aureus = test: Antimicrobial activity against Staphylococcus aureus ATCC 29218; conditions: ATCC 29213, in the assay text read “ATCC 29213” for “ATCC 29218”; method in brief: as §1
Escherichia coli = test: Antimicrobial activity against Escherichia coli ATCC 25922; method in brief: as §1
Candida albicans = test: Antimicrobial activity against Candida albicans ATCC 90028; method in brief: as §1

C=C(C)C(=O)CC[C@@H](C)[C@H]1CC[C@H]2[C@@H]3[C@H](O)C[C@H]4C[C@@H](NCCCNCCCCN)CC[C@]4(C)[C@H]3CC[C@]12C
MIC (Pseudomonas aeruginosa): 16 µg/mL (≈ 29.4 µM)
MIC (Staphylococcus aureus): 2 µg/mL (≈ 3.68 µM)
MIC (Escherichia coli): 16 µg/mL (≈ 29.4 µM)
MIC (Candida albicans): 2 µg/mL (≈ 3.68 µM)

CC(COS(=O)(=O)O)C(=O)CC[C@@H](C)[C@H]1CC[C@H]2[C@@H]3[C@H](O)C[C@H]4C[C@@H](NCCCNCCCCN)CC[C@]4(C)[C@H]3CC[C@]12C (some centres not stated)
MIC (Pseudomonas aeruginosa): 128 µg/mL (≈ 199 µM)
MIC (Staphylococcus aureus): 8 µg/mL (≈ 12.5 µM)
MIC (Escherichia coli): 128 µg/mL (≈ 199 µM)
MIC (Candida albicans): 32 µg/mL (≈ 49.8 µM)

CC(COS(=O)(=O)O)[C@H](O)CC[C@@H](C)[C@H]1CC[C@H]2[C@@H]3[C@H](O)C[C@H]4C[C@@H](NCCCNCCCCN)CC[C@]4(C)[C@H]3CC[C@]12C (some centres not stated)
MIC (Pseudomonas aeruginosa): 32 µg/mL (≈ 49.7 µM)
MIC (Staphylococcus aureus): 4 µg/mL (≈ 6.21 µM)
MIC (Escherichia coli): 128 µg/mL (≈ 199 µM)
MIC (Candida albicans): 16 µg/mL (≈ 24.8 µM)

CC(CSCC(N)C(=O)O)C(=O)CC[C@@H](C)[C@H]1CC[C@H]2[C@@H]3[C@H](O)C[C@H]4C[C@@H](NCCCNCCCCN)CC[C@]4(C)[C@H]3CC[C@]12C (some centres not stated)
MIC (Pseudomonas aeruginosa): 256 µg/mL (≈ 385 µM)
MIC (Staphylococcus aureus): 8 µg/mL (≈ 12 µM)
MIC (Escherichia coli): 256 µg/mL (≈ 385 µM)
MIC (Candida albicans): 128 µg/mL (≈ 192 µM)

CC(C)[C@](CO)(CC[C@@H](C)[C@H]1CC[C@H]2[C@@H]3[C@H](O)C[C@H]4C[C@@H](NCCCNCCCCN)CC[C@]4(C)[C@H]3CC[C@]12C)OS(=O)(=O)O
MIC (Pseudomonas aeruginosa): 16 µg/mL (≈ 24.3 µM)
MIC (Staphylococcus aureus): 2 µg/mL (≈ 3.04 µM)
MIC (Escherichia coli): 8 µg/mL (≈ 12.2 µM)
MIC (Candida albicans): 32 µg/mL (≈ 48.6 µM)

CC(C)[C@@H](CC[C@@H](C)[C@H]1CC[C@H]2[C@@H]3[C@H](O)C[C@H]4C[C@@H](NCCCNCCCCN)CC[C@]4(C)[C@H]3C[C@H](O)[C@]12C)OS(=O)(=O)O
MIC (Pseudomonas aeruginosa): 16 µg/mL (≈ 24.8 µM)
MIC (Staphylococcus aureus): 8 µg/mL (≈ 12.4 µM)
MIC (Escherichia coli): 16 µg/mL (≈ 24.8 µM)
MIC (Candida albicans): 32 µg/mL (≈ 49.7 µM)

CC(C)[C@@H](CC[C@@H](C)[C@H]1CC[C@H]2[C@@H]3[C@H](O)C[C@H]4C[C@@H](NCCCNCCCCN)CC[C@]4(C)[C@H]3CC[C@]12C)OS(=O)(=O)O [SQUALAMINE]
MIC (Pseudomonas aeruginosa): 16 µg/mL (≈ 25.5 µM)
MIC (Staphylococcus aureus): 1 µg/mL (≈ 1.59 µM)
MIC (Escherichia coli): 4 µg/mL (≈ 6.37 µM)
MIC (Candida albicans): 16 µg/mL (≈ 25.5 µM)

CC(C)[C@@H](CC[C@@H](C)[C@H]1CC[C@H]2[C@@H]3[C@H](O)C[C@H]4C[C@@H](NCCCNCCCCNCCCN)CC[C@]4(C)[C@H]3CC[C@]12C)OS(=O)(=O)O [TRODUSQUEMINE]
MIC (Pseudomonas aeruginosa): 4 µg/mL (≈ 5.84 µM)
MIC (Staphylococcus aureus): 1 µg/mL (≈ 1.46 µM)
MIC (Escherichia coli): 1 µg/mL (≈ 1.46 µM)
MIC (Candida albicans): 4 µg/mL (≈ 5.84 µM)
